Source: PubChem BioAssay (several laboratories)
p97 ATPase inh = human p97 ATPase inhibition | P55072 | recombinant p97 ATPase, Kinase-Glo ATP luminescence, 3 h | inhibition, % at 8 µM | 220,000 tested, 0.42% active; in the data active = inhibition above about 15%;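 note: 0% = DMSO vehicle and 100% = wells lacking enzyme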
Target sequence (P55072 whole entry, looked up): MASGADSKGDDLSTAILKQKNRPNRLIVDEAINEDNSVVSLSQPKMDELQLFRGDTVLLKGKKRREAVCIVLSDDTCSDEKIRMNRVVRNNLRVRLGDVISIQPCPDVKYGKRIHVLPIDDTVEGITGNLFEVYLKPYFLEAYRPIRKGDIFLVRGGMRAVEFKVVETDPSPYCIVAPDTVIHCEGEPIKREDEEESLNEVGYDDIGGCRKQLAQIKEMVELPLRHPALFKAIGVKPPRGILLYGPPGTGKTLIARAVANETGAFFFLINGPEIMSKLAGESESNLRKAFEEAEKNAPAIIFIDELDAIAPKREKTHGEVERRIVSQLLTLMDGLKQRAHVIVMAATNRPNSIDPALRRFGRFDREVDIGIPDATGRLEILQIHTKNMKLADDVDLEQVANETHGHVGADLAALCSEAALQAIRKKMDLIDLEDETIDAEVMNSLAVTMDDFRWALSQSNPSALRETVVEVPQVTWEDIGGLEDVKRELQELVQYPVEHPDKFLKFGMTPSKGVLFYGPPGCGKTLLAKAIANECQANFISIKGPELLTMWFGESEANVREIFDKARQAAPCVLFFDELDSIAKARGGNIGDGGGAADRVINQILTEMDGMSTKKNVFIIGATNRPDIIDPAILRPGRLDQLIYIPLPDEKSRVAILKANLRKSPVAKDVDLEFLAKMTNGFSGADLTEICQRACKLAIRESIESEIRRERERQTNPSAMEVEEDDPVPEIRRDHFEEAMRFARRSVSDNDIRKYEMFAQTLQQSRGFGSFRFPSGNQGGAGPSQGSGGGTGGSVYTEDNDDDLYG
TNAP act hiacc = TNAP (human) activation, high acceptor | P05186 | activation factor at 20 µM | purified TNAP, CDP-star luminescence, 1 M DEA, 30 min; active compounds read high; 0 = EDTA background, 1 = DMSO-only activity | 200,000 tested, under 10 active;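 active = activation factor at least 2 at 20 µM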
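Control set: EDTA negative control, DMSO positive control / Assay system: human TNAP / Quantity: TNAP 1/800 final / Evaluation: TNAP activation factor scaled between EDTA and DMSO control wells / Measured by: luminescent substrate turnover signal / Compound dosing: one dose, 20 µM / Times: 30 min enzyme reaction at room temperature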
PERK inhibitor = human PERK inhibition, primary cell-based screen | Q9NZJ5 | 220,000 tested, 0.17% active | inhibition, % at 5.6 µM | CHO PERK-DD fusion, SEAP luminescence translation reporter;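 active = inhibition above the mean inhibition of all tested compounds plus 3 SD, set separately per screening campaign, cut at about 2.9% in these data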;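 note: PERK kinase domain activated by AP20187 dimerizer at 100 nM; 0% = DMSO with dimerizer and 100% = rapamycin at 8.4 µM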
TNAP inh hiacc = inhibitors of human TNAP at high phosphate acceptor concentration | P05186 | purified TNAP, CDP-star luminescence, 1 M DEA | inhibition, % at 20 µM | 200,000 tested, 0.03% active | AID 1135;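 active = over 50% inhibition of tissue-nonspecific alkaline phosphatase at 20 µM in the single-dose screen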;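 note: plate controls were DMSO wells for no effect and EDTA-quenched wells as full inhibition for full effect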
DTT redox prof = compounds producing H2O2 with reducing agent – biochemical, NIH compound library profiling, artefact control for MLSCN library redox annotation, primary screen. DTT-dependent redox cycling H2O2, phenol red/HRP absorbance; 100% = 100 µM peroxide control, 0% = buffer. activation, % at 10 µM. 200,000 tested, 0.03% active. AID 878;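 active = activation of at least 50% relative to the plate's high and low controls in the primary single-dose screen; inactive = activation below 50%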;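 note: compound incubated with DTT at 0.8 mM final as the reducing agent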
TNAP inh noacc = inhibitors of human TNAP without phosphate acceptor. 200,000 tested, 0.26% active. inhibition, % at 20 µM. purified TNAP, CDP-star luminescence, 30 min. P05186. AID 1012;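 active = tissue-nonspecific alkaline phosphatase inhibition above about 50% at 20 µM in the single-dose screen, limit read from the data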;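 note: 0% = DMSO negative control and 100% = EDTA positive control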
* marks the source's active call; other numbers are inactive results; . = no result given. A selection: hits, their analogues and other compounds. The true share with any hit is near 0.86%.

SMILES | p97 ATPase inh | TNAP act hiacc | PERK inhibitor | TNAP inh hiacc | DTT redox prof | TNAP inh noacc
Cc1cc(=O)oc2cc(OCC(=O)N/N=C/c3cc([N+](=O)[O-])ccc3O)ccc12 | 6 | 0.9 | 1 | 13 | 1 | 89*
CCCC(=Nc1ccc(N)cc1)C1=C(O)C(C(=O)OC)C(C)(C)CC1=O (stereo not given) | 15* | 1 | 0 | 2 | 1 | -10
O=C(NNC(=O)c1ccc2ccccc2c1O)c1ccccc1Cl | 3 | 1 | 0 | 0 | 2 | 65*
COc1ccc(S(=O)(=O)Nc2ccc(O)c(Sc3ncn[nH]3)c2)cc1 | -3 | 0.9 | 0 | 5 | 0 | 79*
COc1ccccc1C(=O)N1CCN(Cc2cn[nH]c2-c2ccc(F)cc2F)CC1 | 2 | 1 | 2 | 4 | 0 | 86*
Cc1cc(C)c(OCC(=O)Nc2nc3ccccc3[nH]2)c(C)c1 | 4 | 1.1 | 0 | -7 | 0 | -28
COc1ccc(Cc2nn3c(-c4ccccc4OC)nnc3s2)cc1 | 6 | 1.1 | 0 | -7 | -1 | 59*
CCCc1nn2c(N)c(/C=C3\C=Nc4ccccc43)c(=O)nc2s1 | 13 | 1 | 1 | 5 | 0 | 58*
O=c1cc(-c2ccccc2)[nH]n1-c1nc2ccccc2[nH]1 | -2 | 1.1 | 0 | -6 | 1 | -105
O=C(NC1CCCCC1)C(c1ccc(O)c(O)c1)N(C(=O)Cn1nnc2ccccc21)c1cccc(O)c1 (stereo not given) | 7 | 1 | 0 | 0 | 3 | 51*
c1ccc(-c2ccc(-c3[nH]ncc3CN3CCC(N4CCSCC4)CC3)cc2)cc1 | 1 | 1 | -1 | -2 | 0 | -9
Nc1ccc2c(c1)C/C(=C/c1ccco1)C2=O | 15* | 0.9 | 1 | 7 | 0 | 0
COc1ccc2[nH]c(=O)c(CN(CCO)C(=O)c3ccccc3F)cc2c1 | 3 | 1 | 2 | 1 | -3 | -7
CCCn1c(CCC(=O)O)nc2cc(S(N)(=O)=O)ccc21 | 5 | . | 2 | . | . | .
COC(=O)N/N=C/c1ccc(OC(=O)/C=C/c2ccco2)cc1 | 7 | . | 2.9* | . | . | .
Cc1ccc(C2=NC(=O)/C(=C/c3cc(O)c(O)c(Br)c3)S2)cc1 | 31* | 0.6 | 1 | 40 | 0 | 43
CCCCN(C)CCCNC(=O)/C=C1\Sc2ccccc2NC1=O | 6 | 1 | 1 | -1 | -1 | -12
NNC(=O)c1cc(O)c(O)c(O)c1 | -4 | 0.8 | -1 | 15 | -2 | 58*
N=c1sc2ccccc2n1-c1ccccc1 | 5 | 1.1 | 0 | -7 | 3 | -13
CCn1c(CSc2nc3ccccc3s2)nnc1SCC(=O)c1ccc(O)c(O)c1 | 6 | 0.9 | -1 | 11 | 3 | 80*
C=CCN1C(=O)C(CC(=O)Nc2ccccc2)SC1=Nc1ccc(S(N)(=O)=O)cc1 (stereo not given) | 0 | 1 | 0 | 0 | -4 | -8
Fc1c(F)c(F)c(/C=N/NC(=S)Nc2cccnc2)c(F)c1F | 4 | 1 | 1 | 0 | -1 | -6
COc1cc(/C=N/NS(=O)(=O)c2ccc(C)cc2)ccc1OCc1ccc(C(=O)O)cc1 | 6 | 1 | 2.9* | 0 | -10 | -7
CCCCn1cnc2c(=S)nc(N)[nH]c21 | 6 | . | 0 | . | . | .
COc1ccc(CN(C)CC(=O)Nc2cc(OC)c([N+](=O)[O-])cc2C)c(OC)c1 | 4 | 1 | -1 | 0 | 0 | -5
COc1cccc(NS(=O)(=O)c2ccc3c(c2)C2C=CCC2C(c2ccc(C(=O)O)cc2)N3)c1 (stereo not given) | 15* | 1 | 1 | 1 | 0 | -5
CC1(C)CC(=O)c2sc(NS(=O)(=O)Cc3ccccc3)nc2C1 | 3 | 1 | 1 | -1 | 2 | -7
O=C(CSc1ncn[nH]1)NCCC(c1ccccc1)c1ccccc1 | 3 | 0.5 | 1 | 51* | 2 | 55*
COCCNC(=O)c1c[nH]n2c(=O)cc(C3CCN(C(=O)OC(C)(C)C)CC3)nc12 | 4 | 1 | 3.8* | -4 | 0 | -16
Cn1cccc1-c1cc(C(=O)N/N=C/c2cccc(O)c2)[nH]n1 | 8 | 0.9 | 1 | 7 | -1 | 96*
